Measurements: paper PMC2195906 (The Journal of Experimental Medicine, 2001)
“Also recorded” adds a separate entry of the source. Ends that are not written are not given here. * marks the point of attachment. Biotin = O=C1N[C@H]2[C@H](CS[C@H]2CCCCC(=O)*)N1

Assays:
[1] = system: purified mitochondria, inner membrane; assay: Respirometry: NADH-dependent oxygen consumption; format: biochemical, mouse; settings: Bcl-2 0.8 μM pretreated 10 min; other agents added; Fig. 5 A, 6 B
In short: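 Oxygen uptake was recorded by Clark electrode at 37°C (mannitol/KCl/MgCl2/BSA/KH2PO4 medium, pH 7.4) after 2 mM NADH and 1 μM peptide, with rotenone added to test sensitivity; rates are in nmol O2/min/mg protein. For inhibitor tests, mitochondria were pretreated 10 min with 0.8 μM Bcl-2 or 10 μM BA before succinate plus CCCP or NADH. In the kinetics, 15 μM cytochrome c oxidation was followed in parallel, with 100% set by 2.5 mM laurylmaltoside.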

[2] = target: T1, ANT (Rattus norvegicus, UniProt Q05962); assay: Plasmon resonance; format: binding; settings: for sensorgram: increase of binding as a function of time: plasmon resonance, association and dissociation phase, Fig. 1 A; for binding affinity for ANT (in words): surface plasmon resonance, purified detergent-solubilized ANT
T1 sequence (Q05962 1-298): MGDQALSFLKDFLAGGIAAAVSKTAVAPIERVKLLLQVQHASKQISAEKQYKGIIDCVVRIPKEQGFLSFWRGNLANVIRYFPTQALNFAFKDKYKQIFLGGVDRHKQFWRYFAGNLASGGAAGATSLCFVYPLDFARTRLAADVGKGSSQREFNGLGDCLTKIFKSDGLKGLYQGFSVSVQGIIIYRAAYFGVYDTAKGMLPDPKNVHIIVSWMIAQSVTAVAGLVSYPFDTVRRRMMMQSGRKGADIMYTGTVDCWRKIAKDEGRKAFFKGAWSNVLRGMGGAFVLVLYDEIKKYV

[3] = target: biotin–Vpr52-96 (synthetic peptide, COOH-terminal moiety of HIV-1 viral protein R) (HIV-1) (UniProt P69726); assay: SPR
[4] = system: COS cells; assay: ΔΨm dissipation in microinjected COS cells; format: cell-based
In short: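 COS cells grown in DMEM Glutamax with Hepes, antibiotics and 10% FCS on a premarked coverslip area (>200 cells per experiment). Cells were injected into the cytoplasm (200 hPa, 0.5 s) with PBS pH 7.2, recombinant human Bcl-2 (residues 1–218; 10 μM in the injection solution) or 2 μM König's polyanion.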

[5] = system: purified mitochondria (ΔΨm); assay: ΔΨm dissipation in purified mitochondria, effect of inhibitors; format: biochemical, mouse; settings: for protection against Vpr-induced inner MMP (in words): purified mitochondria, Fig. 6 B–E
[6] = Binding of FITC–Vpr52-96 to purified mitochondria; set-up: species or system mouse; settings: for effect on binding of Vpr52-96 to purified mitochondria: 10 min preincubation with inhibitors, Fig. 7 B
[7] = system: ANT; assay: Affinity purification of ANT by biotinylated Vpr52-96 and immunoblot; format: binding, mouse; settings: Fig. 7 C
[8] = system: ANT; settings: ref 8 26 28 40; cited from earlier work
[9] = target: T1, ANT; assay: Planar lipid bilayers, single channel level, Vpr52-96 plus ANT; format: biochemical; settings: +75 mV
In short: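 Rat heart mitochondrial ANT, purified via subtilisin treatment, Triton X-100 solubilization, hydroxyapatite and SP column (0–1 M NaCl). Proteins held 30 min RT with 1 mM CaCl2, 40 μM atractyloside or control electrolyte, mixed with dried lipid (60 μg protein/mg lipid), detergent removed by beads. Tip-dip bilayers, symmetric 100 mM KCl, 2 mM MgCl2, 10 mM Hepes pH 7.4.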

[10] = system: VDAC; settings: sucrose or cytochrome c, in vitro; ref 9 44; cited from earlier work
[11] = system: Vpr52-96–ANT interaction; format: binding, rat; settings: native purified ANT; Fig. 8 A; X ± SD, n = 3
[12] = system: ANT proteoliposomes; assay: Binding of FITC-labeled Vpr52-96 to ANT proteoliposomes; set-up: species or system rat; settings: FITC–Vpr52-96 (2 μM in Fig. 2 B); BA 50 μM; Bcl-2 800 nM preincubated (Fig. 8 B)
In short: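 ANT was purified from rat heart mitochondria (Triton X-100 extraction, hydroxyapatite, then cation-exchange with a 0–1 M NaCl gradient) and reconstituted at 0.1 mg/ml into phosphatidylcholine/cardiolipin liposomes, then dialysed overnight at 4°C. Proteoliposomes were exposed 30 min to FITC-peptide in 125 mM sucrose/10 mM Hepes pH 7.4, ultracentrifuged (290,000 g, 45 min, 10°C) and read by flow cytometry. Inhibitors were preincubated and washed out; mean ± SD, n = 3.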

[13] = system: isolated mitochondria; assay: Ultrastructure: swelling of isolated mitochondria; format: biochemical, mouse; settings: Fig. 6 C
[14] = system: recombinant VDAC; assay: Plasmon resonance: binding to recombinant VDAC; settings: control experiments, VDAC concentrations up to 10 μM
[15] = system: ANT proteoliposomes; assay: Pore-opening assay: 4-MUP release from ANT proteoliposomes; format: biochemical, rat; settings: peptides 1 μM, 60 min, Atr 200 μM = 100%, Fig. 2 C
In short: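 ANT purified from rat heart mitochondria, reconstituted into PC/cardiolipin liposomes, sonicated on ice with 1 mM 4-MUP/10 mM KCl, gel-filtered. Diluted in 10 mM Hepes, 125 mM saccharose pH 7.4, peptide 1 h RT; inhibitors added 30 min earlier. Alkaline phosphatase (0.5 mM MgCl2) 15 min 37°C, stopped at pH 10. 4-MU fluorescence 360/450 nm. Release = % of atractyloside response after untreated background subtraction; n = 3, SD.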

[16] = system: purified mitochondria (respiratory control); assay: Respiratory control; format: biochemical, mouse; settings: 1 μM Vpr-derived peptides, 10 min
In short: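 Clark-electrode oxygraphy at 37°C in 0.3 M mannitol, 10 mM KCl, 5 mM MgCl2, 1 mg/ml BSA, 10 mM KH2PO4, pH 7.4. Purified mitochondria were pretreated 10 min with 1 μM peptide; succinate oxidation was followed with sequential ADP, oligomycin and CCCP additions. Mean of three determinations.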

With `C=C(C)[C@H]1Cc2c(ccc3c2O[C@@H]2COc4cc(OC)c(OC)cc4[C@@H]2C3=O)O1` [rotenone, reference compound] the “effect on Vpr-induced NADH-dependent oxygen consumption” value [1] was “fully sensitive to rotenone”.

With “HWWRAESDEARRCYNDPKCCDFVTNR [irrelevant control (Co.), reference compound]” the “sensorgram: increase of binding as a function of time” value [2] was “Only the sensorgram of the interaction with Vpr52-96 exhibits an increase of binding”.

In the case of “biotin–Vpr52-96: NH2-terminally biotinylated Vpr52-96 (Biotin-DTWAGVEAIIRILQQLLFIHFRIGCRHSRIGVTRQRRARNGASRS)”, the “binding affinity for ANT (in words)” value [2] is reported as “affinity in the nanomolar range”.

For “adenine nucleotide translocator (ANT) purified from rat heart mitochondria (from UniProt Q05962 1-298) (natural protein)”, the Kd [3] was 9.7 nM.

In the case of “Vpr: Vpr added extracellularly to intact cells; Fig. 6 A legend gives 1 μM Vpr52-96”, the “vehicle-microinjected cells with complete ΔΨm dissipation” value ([4]; 1 μM Vpr52-96 (Fig. 6 A), 3 h, n = 3) is reported as 61 ± 8%.

With “biotin–Vpr52-96[R73,80A]: mutated biotin–Vpr52-96[R73,80A], immobilized on biosensor chip (Biotin-DTWAGVEAIIRILQQLLFIHFAIGCRHSAIGVTRQRRARNGASRS)” the “binding affinity for ANT (in words)” value [2] was “to a far lesser extent”.

In the case of cyclosporin A [CsA], the “protection against Vpr-induced inner MMP (in words)” value (“protection” below) [5] is reported as “also inhibited the manifestations of inner MMP” and the “effect on binding of Vpr52-96 to purified mitochondria” value (from here on “effect on binding”) [6] is reported as “not affected”.

In the case of König's polyanion [PA10], the “effect on Vpr action on intact cells (in words)” value ([4]; 2 μM PA10 microinjected, 1 μM Vpr52-96, 3 h) is reported as “also inhibited the effect of Vpr52-96 on intact cells”, the “protection” value [5] is reported as “also inhibited the manifestations of inner MMP” and the “effect on binding” value [6] is reported as “completely abolished; also recorded: completely blocks the binding of Vpr52-96 to intact mitochondria”. The “effect on Vpr52-96-mediated purification of ANT, intact mitochondria” value ([7]; 5 μM biotinylated Vpr52-96, 30 min RT, lysed after incubation) was “fully abolished” and the “effect on Vpr52-96-mediated purification of ANT, Triton-solubilized mitochondria” value ([7]; mitochondria lysed before incubation with 5 μM biotinylated Vpr52-96) was “did not affect”.

In the case of `C=C1[C@@H]2CC[C@H]3[C@]4(C)C[C@H](O[C@@H]5O[C@H](CO)[C@@H](OS(=O)(=O)O)[C@H](OS(=O)(=O)O)[C@H]5OC(=O)CC(C)C)C[C@@H](C(=O)O)[C@H]4CC[C@]3(C2)[C@H]1O` [Atr, atractyloside, reference compound], the “effect on ANT pore formation” value [8] is listed as “cause ANT (which normally is a strictly specific ADP/ATP antiporter) to form a nonspecific pore”.

For Bax: proapoptotic Bcl-2 family protein, the “conductance of Vpr52-96–ANT channels in presence of Bax” value ([9]; Vpr52-96 plus ANT plus Bax 0.4:1:0.3 nM, mean value) is given as 245 ± 2 pS, the “effect on ANT pore formation” value [8] is given as “cause ANT (which normally is a strictly specific ADP/ATP antiporter) to form a nonspecific pore” and the “effect on permeabilization of VDAC-containing liposomes” value [10] is given as “enhanced by Bax”.

For “Bcl-2: recombinant human Bcl-2 (amino acids 1–218)”, the “effect of Bcl-2 proteins on Vpr52-96 binding to soluble ANT” value [11] was “reduces the ANT–Vpr interaction; also recorded: reduced Vpr52-96 binding to soluble; also recorded: inhibits binding of Vpr52-96 to ANT”, the “effect on Vpr binding to ANT proteoliposomes” value [12] was “reduced” and the “effect on formation of Vpr52-96–induced channels in ANT-containing lipid bilayers” value ([9]; Vpr52-96 plus ANT plus Bcl-2 0.4:1:1 nM, Fig. 8 C) was “suppresses channel formation by the ANT–Vpr complex; also recorded: abolished the formation of Vpr52-96–induced channels”. For the same molecule, the “effect on Vpr-induced NADH-dependent oxygen consumption” value [1] was “inhibited the Vpr-mediated inner MMP to NADH”, the “inhibition of Vpr-induced ΔΨm loss in intact cells” value ([4]; 10 μM recombinant human Bcl-2 microinjected, 1 μM Vpr52-96, 3 h) was at least 95% and the “cells with ΔΨm reduction, inhibitor-injected” value ([4]; Bcl-2-injected (10 μM), 1 μM Vpr52-96, 3 h) was “Less than 5%”. The “inhibition of Vpr-induced matrix swelling” value ([13]; Bcl-2 preincubation) was about 50%, the “effect on Vpr52-96-induced matrix swelling (in words)” value [13] was “strongly reduced the Vpr52-96–induced matrix swelling” and the “inhibition of Vpr-induced ΔΨm loss in purified mitochondria” value ([5]; Bcl-2 preincubation (0.8 μM), Fig. 6 D, E) was about 70%. For the same molecule, the “protection” value [5] was “protect mitochondria against Vpr-induced MMP”, the “effect on binding” value [6] was “failed to impair the binding of Vpr52-96 to purified mitochondria; also recorded: not affected” and the “effect on permeabilization of VDAC-containing liposomes” value [10] was “inhibited by Bcl-2”.

With “Vpr52-96[R73A,80A] (Biotin-DTWAGVEAIIRILQQLLFIHFAIGCRHSAIGVTRQRRARNGASRS)” the “sensorgram: increase of binding as a function of time” value [2] was “Only the sensorgram of the interaction with Vpr52-96 exhibits an increase of binding” and the “specific binding to VDAC” value [14] was “without any difference between Vpr52-96 and Vpr52-96[R73A, 80A] and without detectable saturation”.

For “FITC-labeled Vpr52-96: FITC-labeled Vpr52-96 (DTWAGVEAIIRILQQLLFIHFRIGCRHSRIGVTRQRRARNGASRS; also: FITC label, position not given here)”, the “binding of FITC-labeled Vpr52-96 to intact mitochondria” value ([6]; 0.5 μM FITC–Vpr52-96, Fig. 7 A) was “rapidly bound to intact mitochondria and then provoked ΔΨm loss”.

For `CO[C@H](C/C=C\C=C\CC/C=C/C[C@H](C)/C=C/C(=C\C(=O)O)CC(=O)O)/C(C)=C\C=C(/C)C(=O)O` [BA, bongkrekic acid], the “effect on Vpr binding to ANT proteoliposomes” value [12] was “inhibited”, the “protection” value [5] was “also inhibited the manifestations of inner MMP” and the “effect on binding” value [6] was “partially reduced; also recorded: reduces the binding of Vpr to mitochondria to some extent”.

With `Nc1ncnc2c1ncn2[C@@H]1O[C@H](COP(=O)(O)OP(=O)(O)O)[C@@H](O)[C@H]1O` [ADP, reference compound] the “effect on Vpr-induced NADH-dependent oxygen consumption” value [1] was “strongly inhibited the Vpr-dependent, NADH-stimulated oxygen consumption”.

For Vpr1-51: NH2-terminal moiety of Vpr, the “permeabilization of ANT proteoliposomes” value [15] was “but not the NH2-terminal moiety of Vpr [Vpr1-51]” and the “effect on RC (in words)” value [16] was “but not Vpr1-51”.
